Compound activity: PubChem BioAssay, several laboratories
Only some compounds are listed: those with a hit (about 1.3% of all), similar ones and a draw of the others.
HCV core dimer – blocks dimerization of HCV core protein; TR-FRET GST/Flag-core106 dimerization, 1536-well; inhibition, % at 5 µM; actives 0.33% (n = 300,000); AID 1899;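 active means inhibition above the mean of all tested compounds plus 3 SD, set per screening campaign, cut at about 45% in these data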
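Assay system: Tagged HCV core106 pair (GST and Flag) | Buffer or medium: KF-containing HEPES buffer, pH 7.45, DTT, CHAPS, BSA | Also added: Eu donor and XL665 acceptor anti-tag antibodies | Dosing: One concentration, 5 µM, in 0.5% DMSO | Timing: 4 h at 22.5 °C | Technique: TR-FRET 671 and 617 nm emission | Repeats: Singlicate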
Hep lipid drop – modulators of hepatic lipid droplet formation; AML12 mouse hepatocytes, oleate lipid droplets, BODIPY imaging; inhibition, % at 6.5 µM; actives 0.4% (n = 240,000);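 active means lipid droplet intensity inhibited by at least 50%, with more than 500 cells counted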
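Technique: fluorescence imaging, 20x objective, two fields per well / Assay system: AML12 hepatocytes (mouse) / Measure: % inhibition of lipid droplet signal / Doses: 6.5 µM single-point dosing / Incubation: overnight exposure / Reagent: 100 µM oleic acid challenge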
Tb MetRS inh – blocks T. brucei methionyl-tRNA synthetase activity | purified T. brucei MetRS, ATP depletion, Kinase-Glo luminescence | inhibition, % at 11.9 µM | actives 0.4% (n = 360,000) | AID 624268;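 active means inhibition above a per-plate cutoff of the control wells' mean inhibition plus 3 SD, cut at about 5.5% in these data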
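technique = Kinase-Glo luminescence, ATP depletion format | system = purified MetRS (methionyl-tRNA synthetase) enzyme from Trypanosoma brucei | timing = 15 min preincubation, 2 h reaction, all 25 °C | evaluation = percent inhibition versus plate control medians | dosing = single dose, 11.9 µM final nominal, 0.9% final DMSO | also added = substrates ATP, L-methionine and bulk Escherichia coli tRNA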
HCV NS3 hel inh – HCV NS3 helicase inhibition. NS3 helicase DNA unwinding, Cy5 molecular beacon fluorescence. inhibition, % at 10.9 µM. actives 0.56% (n = 290,000);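 active means inhibition above the mean of all tested compounds plus 3 SD, set per campaign, cut at about 35% in these data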
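System: Hepatitis C virus NS3 helicase domain fragment enzyme | Reagent: Annealed dual-labelled DNA beacon duplex, ATP-started | Compound dosing: 10.9 µM single point, 0.8% DMSO | Incubation: 1 h reaction at 25 °C, ATP-initiated | Technique: Cy5 fluorescence | Evaluation: Percent inhibition from t60/t0 fluorescence ratio | Benchmarks: Low DMSO, high thioflavine S at 110 µM | Replication: Singlicate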
Hep lipid conf – confirmation of inhibitors of hepatic lipid droplet formation. shares compounds with Hep lipid drop. AID 463183. AML12 mouse hepatocytes, BODIPY lipid droplet imaging; droplets induced with 100 µM oleic acid. inhibition, % at 5.2 µM. actives 65% (n = 870);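 active means inhibition of lipid droplet metric at least 50%, with more than 300 cells in each of four replicates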
AML12 tox img – counter-screen for cytotoxicity in AML12 mouse hepatocytes; actives 3% (n = 870); z-score at 5 µM; shares compounds with Hep lipid drop; DAPI nuclear morphology cytotoxicity imaging; active compounds read high; cells fed 100 µM oleate overnight; in the data active means z-score above about 6.3;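 further: compound exposure lasted overnight at 37 °C before fixation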
AML12 tox ATP – AML12 hepatocyte cytotoxicity, confirmed | shares compounds with Hep lipid drop | AML12 mouse hepatocyte viability, ATP luminescence; cells loaded with 100 µM oleic acid | cytotoxicity, % at 50 µM | 530 tested, under 10 active | AID 463219;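 active means cytotoxicity above 50% in each of four replicates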;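 further: compound exposure lasted overnight at 37 °C before the ATP read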
Large screens that a line does not name were inactive (follow-up assays come after a bar, where shown).

O=C(Cc1ccccc1)Nn1c(-c2ccccc2)nc2ccccc2c1=O	Hep lipid drop 56.9 | Hep lipid conf 64.3 | AML12 tox img inactive | AML12 tox ATP inactive
O=C(CNc1cc(S(=O)(=O)N2CCCC2)ccc1OCC(F)(F)F)Nc1cccc(C(F)(F)F)c1	Hep lipid drop 54 | Hep lipid conf inactive | AML12 tox img inactive
COc1ccc(Cl)cc1NC(=O)CCCNC(=O)c1ccc(Cl)cc1	none
C=CCN(C(=O)c1csnn1)C(C(=O)NCc1ccc(F)cc1)c1ccccc1F (stereo not drawn)	none
COc1ccc(NC(=O)Nc2cccc3ccccc23)c(OC)c1	Hep lipid drop 56 | Hep lipid conf 83 | AML12 tox img inactive | AML12 tox ATP inactive
CC1(C)Cc2nc3sc(C(=O)NCCCO)c(N)c3cc2CS1	none
CC(C)CC1C(=O)N(Cc2cn(Cc3ccco3)nn2)CCS(=O)(=O)N1Cc1ccc(-c2ccc(F)cc2)cc1 (stereo not drawn)	none (no result: HCV core dimer, Hep lipid drop, HCV NS3 hel inh)
O=C(Nc1csc([N+](=O)[O-])c1)Nc1c(Cl)cccc1Cl	none
O=C(/C=C/c1ccc(Cl)cc1)N1CCN(Cc2ccccc2)CC1	none (no result: Hep lipid drop)
COC(=O)c1ccc(C2=NOC(C)(c3nnc(Cc4ccccc4)o3)C2)cc1 (stereo not drawn)	none (no result: Hep lipid drop, HCV NS3 hel inh)
Cc1ccccc1N1CCN(C(=S)c2ccc(-c3ccc([N+](=O)[O-])cc3)o2)CC1	Hep lipid drop 85.9 | Hep lipid conf 69.0 | AML12 tox img inactive
CCN(CC(=O)NCc1ccc(Cl)cc1)C(=O)NCc1ccc(Cl)cc1	none
COc1ccc(CNC(=O)N2CCN(S(=O)(=O)c3ccc(C)cc3C)CC2)cc1	Hep lipid drop 82.2 | Hep lipid conf 79.3 | AML12 tox img inactive | AML12 tox ATP inactive
COc1ccc2c(c1)O[C@@H](c1cccc(C(F)(F)F)c1)[C@H](OC(=O)NCCc1ccc(OC)c(OC)c1)C2=O	Hep lipid drop 64 (no result: Tb MetRS inh) | Hep lipid conf 75 | AML12 tox img inactive
CCOc1ccc2nc(SCC(=O)NCc3ccc(OC)cc3)[nH]c2c1	none (no result: HCV core dimer)
CCOC(=O)c1ccc(S(=O)(=O)Nc2ccc(N3CCOCC3)cc2)cc1	Hep lipid drop 86 | Hep lipid conf 79 | AML12 tox img inactive | AML12 tox ATP inactive
O=C(NN=C1CCN(Cc2ccccc2)CC1)c1ccccc1O	none
COc1ccc(Br)cc1C1CC(=O)N2CN(C)CSC2=C1C#N (stereo not drawn)	none (no result: Hep lipid drop)
COCCCn1c(=O)/c(=C\c2ccccc2OC(F)F)s/c1=C(/C#N)C(=O)NC(C)C	none
Cc1ccc(C(=O)Nc2ccccc2C(=O)NCc2cccnc2)cc1	Hep lipid drop 50.8 | Hep lipid conf 96.1 | AML12 tox img inactive | AML12 tox ATP inactive
CC(=O)N(C)c1ccc(N=Cc2cc3c(cc2[N+](=O)[O-])OCO3)cc1	none (no result: Hep lipid drop, HCV NS3 hel inh)
O=C(Cc1coc2ccc3ccccc3c12)NC1CCCc2ccccc21 (stereo not drawn)	Hep lipid drop 52 | Hep lipid conf 91 | AML12 tox img inactive | AML12 tox ATP inactive
CC1(C)OC(c2ccccc2)=C/C(=C/C=C2C(=O)c3ccccc3C2=O)O1	Hep lipid drop 73 | Hep lipid conf inactive | AML12 tox img inactive
CCOc1ccc(NS(=O)(=O)c2ccc(C(=O)N3CCCCC3)cc2)cc1	Hep lipid drop 57 | Hep lipid conf 87 | AML12 tox img inactive | AML12 tox ATP inactive
C=CCC(=O)N1CCC(n2nccc2NC(=O)CCOc2ccccc2)CC1	Hep lipid drop 61 | Hep lipid conf inactive | AML12 tox img inactive
N#CC1=C2SCN(c3ccccc3)CN2C(=O)CC1c1cccs1 (stereo not drawn)	none (no result: Hep lipid drop)
CC(C)C(=O)N1CCC(n2nccc2NC(=O)CCOc2ccccc2)CC1	none (no result: HCV core dimer)
NC(=S)Nc1cc(Cl)cc(Cl)c1	none
